Structures are written as SMILES.

Assay [1] deals with Replicase polyprotein 1ab (Severe acute respiratory syndrome coronavirus 2) (UniProt P0DTD1). Nature of the assay: Inhibition of SARS-CoV-2 3CL protease using MCA-AVLQSGFR-Lys(Dnp)-Lys-NH2 fluorogenic peptide as substrate incubated for 30 mins at 50 uM and measured by FRET assay relative to control. The method in brief:
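Recombinant SUMO-tag-cleaved 3CLpro (E. coli BL21(DE3), Ni-NTA, Q-Sepharose, size exclusion), 50 nM final, preincubated 30 min with compound in 50 mM Tris pH 7.3, 1 mM EDTA; reaction started with 20 μM final FRET substrate. Fluorescence 320/405 nm read every 30 s for 5 min; initial velocity relative to DMSO control. Mean ± SD of three independent experiments.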

The target in assay [2] is Replicase polyprotein 1ab (Severe acute respiratory syndrome coronavirus 2, UniProt P0DTD1). The experiment in a line: Inhibition of SARS-CoV-2 3CL protease using MCA-AVLQSGFR-Lys(Dnp)-Lys-NH2 fluorogenic peptide as substrate incubated for 30 mins and measured by FRET assay.

Usually inhibition stands for the drop in the measured response relative to a control, in per cent. Lower therefore signals a weak effect. In assay [1], `Cn1c(CN2CCC(C(N)=O)CC2)c(C#N)c2ccccc21` displayed an inhibition of 24.1%.
The same measure, in the same setting: in the case of `O=C(/C=C/c1cn(CC(O)CN2CCOCC2)c2ccccc12)c1cccs1` (stereo unspecified) it was 22.3%; in that of `Cc1cccc(C)c1NC(=O)CSc1nc2c(cc1C#N)C(=O)CCC2`, 15.2%.
For orientation: IC50 means the midpoint of a concentration-inhibition curve. In the case of `CC1=C(C#N)C(=O)N(CCCO)C(=O)/C1=N\Nc1ccc(Br)cc1C(=O)O`, the inhibition in assay [1] amounted to 65.5%. Besides, in assay [2], the IC50 was 19.1 µM.
In assay [1], `NC(=O)CN1C(=O)C(O)(CC(=O)/C=C\c2ccc3c(c2)OCO3)c2ccccc21` (stereo unspecified) yielded an inhibition of 55.2%. In addition, in assay [2], the IC50 was 36.1 µM.
`CN(C(=O)CN1CC(C=O)c2ccccc21)c1ccccc1` (stereo unspecified): in assay [1], the inhibition is 32.6%.
`NS(=O)(=O)c1ccc(NC(=O)C(=O)c2ccc[nH]2)cc1` registered an inhibition in assay [1] of 31.4%.
Turning to `O=C(CC1C(=O)NCCN1C(=O)CCl)Nc1cccc(Cl)c1` (stereo unspecified), the inhibition in assay [1] was 87.6%. The same compound showed an IC50 in assay [2] of 8.5 µM.

Values taken from ChEMBL document CHEMBL5154720, “In silico screening-based discovery of novel covalent inhibitors of the SARS-CoV-2 3CL protease” (Eur J Med Chem, 2022).
